Results from ChEMBL document CHEMBL4385606, “3,5,7-Substituted Pyrazolo[4,3- d]pyrimidine Inhibitors of Cyclin-Dependent Kinases and Their Evaluation in Lymphoma Models” (J Med Chem, 2019).
Activity calls are given as the source filed them. The rule behind the calls is not given here.

Assays:
[1] = molecular target: Cyclin-dependent kinase 7 (Homo sapiens) (UniProt P50613); test: Inhibition of CDK7 in human Mino cells assessed as decrease in phosphorylation of RNA polymerase 2 C-terminal domain at Ser 2 residue at 12.5 nM by immunoblotting analysis; type: cell-based; conditions: TDE = time-dependent effect
Cyclin-dependent kinase 7 (Homo sapiens), sequence (P50613 whole entry, the tested form may be a part): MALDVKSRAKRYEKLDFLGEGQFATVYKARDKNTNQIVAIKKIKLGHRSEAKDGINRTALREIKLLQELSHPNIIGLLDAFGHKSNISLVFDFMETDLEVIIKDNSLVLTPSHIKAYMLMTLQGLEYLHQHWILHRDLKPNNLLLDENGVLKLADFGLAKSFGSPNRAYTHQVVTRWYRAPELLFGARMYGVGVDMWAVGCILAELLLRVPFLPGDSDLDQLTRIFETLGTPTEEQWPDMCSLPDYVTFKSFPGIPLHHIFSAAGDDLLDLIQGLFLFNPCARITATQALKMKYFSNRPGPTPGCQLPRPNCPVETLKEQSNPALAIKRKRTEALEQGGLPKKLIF
Method in brief: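 MINO lymphoma cells were treated at 12.5 nM, with time points over 24 h. Lysates were separated by SDS-PAGE and blotted to nitrocellulose. Phospho-RNA polymerase II CTD (Ser2, Ser5) and phospho-Rb (Ser608, Ser780) were probed with primary antibodies overnight and peroxidase-conjugated secondaries. Detection was by chemiluminescence on a CCD camera.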

[2] = system: Maver1; test: Induction of apoptosis in human Maver1 cells assessed as activation of caspase-7 at 1.5 to 12.5 nM after 24 hrs by immunoblot analysis; type: functional, cell-based
Method in brief: (§1)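 Lymphoma cell lines were cultured as the providers instruct and exposed to compound at several doses or for several times. Lysates were run on SDS-PAGE and blotted to nitrocellulose. Blots were blocked, incubated overnight with primary antibodies diluted in PBS with 5% milk and 0.1% Tween 20, then with peroxidase-conjugated secondaries, and detected by chemiluminescence on a CCD camera.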

[3] = system: Maver1; test: Antitumor activity against human Maver1 cells xenografted in NSG mouse assessed as inhibition of tumor growth at 10 mg/kg, iv administered daily measured every day during compound dosing by caliper method; type: functional, organism-based
Method in brief: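 Female NSG mice, 8-12 weeks old, given cells s.c.; once all had palpable tumors, daily i.v. tail-vein dosing at 10 mg/kg in PBS. Two perpendicular tumor diameters measured daily by caliper. Study ended when any mouse's tumor reached ≥2 cm. Groups: MINO n=10, MAVER-1 n=12, Hbl-2 n=8, VFN-M1 PDX n=10.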

[4] = system: Mus musculus; test: Ex vivo antitumor activity against human UPF1H cells xenografted NSG mouse decrease in phosphorylation of RNA polymerase 2 C-terminal domain at Ser 2 residue at 5 to 10 mg/kg, iv measured after 24 hrs by immunoblotting analysis; type: functional, organism-based
Method in brief: (§2)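 Female NSG mice, 8-12 weeks old, implanted s.c. with lymphoma cells. Once tumors were palpable, mice received a single tail-vein i.v. dose (5 or 10 mg/kg) of compound dissolved in PBS. Mice were euthanized 24 h later. Tumors were excised, filtered through 45 µm nylon mesh and lysed, then proteins were analysed by immunoblotting.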

[5] = system: Mus musculus; test: Ex vivo antitumor activity against patient derived VFN-M1 cells xenografted NSG mouse assessed as increase in cleaved caspase 9 expression at 10 mg/kg, iv measured after 24 hrs by immunoblotting analysis; type: functional, organism-based; method in brief: as §2
[6] = system: Mus musculus; test: Ex vivo antitumor activity against Maver1 xenografted NSG mouse assessed as induction of PARP1 cleavage at 10 mg/kg, iv measured after 24 hrs by immunoblotting analysis; type: functional, organism-based
Method in brief: (§3)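 NSG mice bearing palpable s.c. tumors received a single i.v. dose (5 or 10 mg/kg) and were euthanized after 24 h. Excised tumors were filtered through 45 µm nylon mesh, lysed and run on SDS-PAGE, transferred to nitrocellulose, probed overnight with primary antibodies in PBS with 5% milk and 0.1% Tween 20, then peroxidase secondaries, with chemiluminescent detection.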

[7] = system: Mus musculus; test: Ex vivo antitumor activity against Maver1 xenografted NSG mouse assessed as down regulation of MCL-1 expression at 10 mg/kg, iv measured after 24 hrs by immunoblotting analysis; type: functional, organism-based; method in brief: as §3
[8] = system: Mus musculus; test: Ex vivo antitumor activity against human Mino cells xenografted NSG mouse assessed as increase in cleaved caspase 9 expression at 5 to 10 mg/kg, iv measured after 24 hrs by immunoblotting analysis; type: functional, organism-based; method in brief: as §3
[9] = Antiproliferative activity against human Mino cells assessed as growth inhibition measured after 72 hrs by calcein AM dye-based fluorescence assay; type: functional, cell-based
Method in brief: (§4)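 Cells exposed in triplicate to six concentrations for 72 h; calcein AM added for 1 h, live-cell fluorescence read at 485/538 nm (ex/em). GI50 taken from dose-response curves.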

[10] = organism: Homo sapiens; test: Induction of apoptosis in human Mino cells assessed as effect on BCL-xL protein expression at 1.5 to 12.5 nM after 24 hrs by immunoblotting analysis; type: functional, cell-based; method in brief: as §1
[11] = molecular target: Cyclin-dependent kinase 9 (Homo sapiens) (UniProt P50750); test: Inhibition of CDK9 in human Mino cells assessed as decrease in phosphorylation of Rb at Ser 608 residue at 12.5 nM by immunoblotting analysis; type: cell-based; conditions: TDE = time-dependent effect
Cyclin-dependent kinase 9 (Homo sapiens), sequence (P50750 whole entry): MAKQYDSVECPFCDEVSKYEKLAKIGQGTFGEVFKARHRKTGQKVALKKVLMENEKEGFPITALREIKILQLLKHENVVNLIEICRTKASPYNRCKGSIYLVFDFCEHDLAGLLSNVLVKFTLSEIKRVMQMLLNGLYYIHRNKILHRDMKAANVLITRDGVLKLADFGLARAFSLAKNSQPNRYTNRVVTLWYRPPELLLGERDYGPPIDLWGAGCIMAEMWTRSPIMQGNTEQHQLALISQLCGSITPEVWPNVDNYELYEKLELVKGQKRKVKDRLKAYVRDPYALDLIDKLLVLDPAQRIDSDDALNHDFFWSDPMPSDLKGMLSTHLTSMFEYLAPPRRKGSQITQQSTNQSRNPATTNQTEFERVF
Method in brief: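 MINO lymphoma cells exposed to 12.5 nM for up to 24 h (time course). Lysates separated by SDS-PAGE, transferred to nitrocellulose, probed overnight with specific primary antibodies diluted in PBS with 5% milk and 0.1% Tween 20, then peroxidase-conjugated secondaries; chemiluminescence imaged with a CCD camera.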

[12] = system: HT; test: Antiproliferative activity against human HT cells measured after 72 hrs by calcein AM dye-based fluorescence assay; type: functional; method in brief: as §4
[13] = organism: Homo sapiens; test: Induction of apoptosis in human Mino cells assessed as reduction in MCL1 expression at 12.5 nM after 2 to 24 hrs by immunoblotting analysis; type: functional, cell-based; method in brief: as §1
[14] = system: Mus musculus; test: Ex vivo antitumor activity against human UPF1H cells xenografted NSG mouse decrease in phosphorylation of Rb at 780 residue at 5 to 10 mg/kg, iv measured after 24 hrs by immunoblotting analysis; type: functional, organism-based; method in brief: as §2
[15] = system: Mus musculus; test: Ex vivo antitumor activity against human UPF1H cells xenografted NSG mouse assessed as increase in cleaved caspase 9 expression at 5 to 10 mg/kg, iv measured after 24 hrs by immunoblotting analysis; type: functional, organism-based; method in brief: as §2
[16] = system: Mus musculus; test: Ex vivo antitumor activity against human Mino cells xenografted NSG mouse assessed as cleavage of PARP1 at 5 to 10 mg/kg, iv measured after 24 hrs by immunoblotting analysis; type: functional, organism-based; method in brief: as §3
[17] = system: Mus musculus; test: Ex vivo antitumor activity against human Mino cells xenografted NSG mouse assessed as effect on BCL-2 expression at 5 to 10 mg/kg, iv measured after 24 hrs by immunoblotting analysis; type: functional, organism-based; method in brief: as §3
[18] = organism: Homo sapiens; test: Induction of apoptosis in human Mino cells assessed as effect on BCL-2 protein expression at 1.5 to 12.5 nM after 24 hrs by immunoblotting analysis; type: functional, cell-based; method in brief: as §1
[19] = organism: Homo sapiens; test: Induction of apoptosis in human Mino cells assessed as decrease in XIAP level at 1.5 to 12.5 nM after 24 hrs by immunoblotting analysis; type: functional, cell-based; method in brief: as §1
[20] = system: G-361; test: Antiproliferative activity against human G361 cells assessed as growth inhibition measured after 72 hrs by calcein AM dye-based fluorescence assay; type: functional, cell-based; conditions: G-361, 72 h; method in brief: as §4
[21] = system: Mus musculus; test: Ex vivo antitumor activity against patient derived VFN-M1 cells xenografted NSG mouse assessed as cleavage of PARP1 at 10 mg/kg, iv measured after 24 hrs by immunoblotting analysis; type: functional, organism-based; method in brief: as §2
[22] = system: Maver1; test: Antitumor activity against human Maver1 cells xenografted in NSG mouse assessed as inhibition of tumor growth at 9 mg/kg measured on day 13 in presence of BCL2 inhibitor venetoclax by caliper method; type: functional, organism-based
Method in brief: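 MAVER-1 cells implanted s.c. in NSG mice. Groups: vehicle n=6, 9 mg/kg n=8, venetoclax 20 mg/kg n=8, combination n=10. Tumors measured daily by caliper in two perpendicular dimensions. Mean volumes ±SD tracked from therapy start (day 1).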

[23] = system: Mus musculus; test: Ex vivo antitumor activity against human UPF1H cells xenografted NSG mouse decrease in phosphorylation of Rb at […] residue at 5 to 10 mg/kg, iv measured after 24 hrs by immunoblotting analysis; type: functional, organism-based; method in brief: as §2

In the case of `CC(C)c1n[nH]c2c(NCc3ccc(-c4ccccn4)cc3)nc(SCCN)nc12`, the inhibition [1] is reported as “Tde”, the Activity [2] is reported as “Active” and the TGI [3] is reported as “Active”. The Activity [4] was “Active”, the Activity [5] was “Active” and the Activity [6] was “Active”. For the same molecule, the Activity [7] was “Active”, the Activity [8] was “Active” and the GI50 [9] was 16 nM. The IC50 [9] was 16 nM, the Activity [10] was “inactive” and the inhibition [11] was “Tde”. For the same molecule, the GI50 [12] was 22 nM, the Activity [13] was “Active” and the Activity [14] was “Active”. For the same molecule, the Activity [15] was “Active”, the Activity [16] was “Active” and the Activity [17] was “inactive”. The Activity [18] was “inactive”, the Activity [19] was “Active” and the GI50 [20] was 36 nM. The IC50 [20] was 36 nM, the Activity [21] was “Active” and the TGI [22] was “Active”. The Activity [23] was “Active”.
